Test results reported in ChEMBL document CHEMBL4152363, “Andrographolide derivative as STAT3 inhibitor that protects acute liver damage in mice” (Bioorg Med Chem, 2018).
Active and inactive are the calls of the source. No cut-off for these calls is given here.

Key:
[1] = target: T1, Signal transducer and activator of transcription 3 (Homo sapiens, UniProt P40763); test: Inhibition of […] activation in human AD293 cells incubated […] for 16 hrs followed by compound addition measured after 4 hrs by luciferase reporter gene assay; type: cell-based
HeLa = test: Cytotoxicity against human HeLa cells; type: cell-based
How it was run: (§1)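 AD-293 or HeLa cells grown in high-glucose DMEM with 10% FBS and 1% penicillin-streptomycin; compound exposure 24 h; cytotoxicity reported as CC10.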

[2] = target: T1, Signal transducer and activator of transcription 3; test: Inhibition of IFNgamma-stimulated STAT3 activation in human AD293 cells incubated with IFNgamma for 16 hrs followed by compound addition measured after 24 hrs by luciferase reporter gene assay; type: cell-based
How it was run: (§2)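 AD-293 or HeLa cells in DMEM/10% FBS stimulated with 20 pg/mL IFN-γ; compound treatment 24 h; luciferase activity measured in cell extracts; EC50 derived.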

[3] = (§3) Cytotoxicity against human AD293 cells; type: cell-based; conditions: AD293 cells; how it was run: as §1
[4] = target: T1, Signal transducer and activator of transcription 3; test: Inhibition of […] activation in human HeLa cells incubated […] for 16 hrs followed by compound addition measured after 4 hrs by luciferase reporter gene assay; type: cell-based
How it was run: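 NF-κB pathway in AD-293 or HeLa cells stimulated with 50 ng/mL TNF-α; compound treatment 4 h; luciferase activity read from cell extracts; EC50 derived.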

[5] = target: T1, Signal transducer and activator of transcription 3; test: Inhibition of IFNgamma-stimulated STAT3 activation in human HeLa cells incubated with IFNgamma for 16 hrs followed by compound addition measured after 24 hrs by luciferase reporter gene assay; type: cell-based; how it was run: as §2
[6] = target: T1, Signal transducer and activator of transcription 3; test: Inhibition of IL-6 stimulated STAT3 activation in human AD293 cells incubated with IL-6 for 16 hrs followed by compound addition measured after 6 hrs by luciferase reporter gene assay; type: cell-based
How it was run: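 AD-293 cells stimulated with 2.5 μg/mL IL-6; compound treatment 6 h; luciferase activity read from cell extracts; EC50 derived.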

AD293 = test: as §3; type: cell-based; conditions: ad293; how it was run: as §1
[7] = target: T1, Signal transducer and activator of transcription 3; test: Inhibition of IFNgamma-stimulated STAT3 phosphorylation at Tyr705 residues in human AD293 cell lysates incubated with IFNgamma followed by compound addition at 10 uM by Western blot analysis
How it was run: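 AD-293 cells treated with 1 μg/mL IFN-γ alone or with compounds at 10 μM; phospho- and total STAT1 and STAT3 assessed by western blot; representative of at least three independent experiments.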

T1 sequence (P40763 whole entry): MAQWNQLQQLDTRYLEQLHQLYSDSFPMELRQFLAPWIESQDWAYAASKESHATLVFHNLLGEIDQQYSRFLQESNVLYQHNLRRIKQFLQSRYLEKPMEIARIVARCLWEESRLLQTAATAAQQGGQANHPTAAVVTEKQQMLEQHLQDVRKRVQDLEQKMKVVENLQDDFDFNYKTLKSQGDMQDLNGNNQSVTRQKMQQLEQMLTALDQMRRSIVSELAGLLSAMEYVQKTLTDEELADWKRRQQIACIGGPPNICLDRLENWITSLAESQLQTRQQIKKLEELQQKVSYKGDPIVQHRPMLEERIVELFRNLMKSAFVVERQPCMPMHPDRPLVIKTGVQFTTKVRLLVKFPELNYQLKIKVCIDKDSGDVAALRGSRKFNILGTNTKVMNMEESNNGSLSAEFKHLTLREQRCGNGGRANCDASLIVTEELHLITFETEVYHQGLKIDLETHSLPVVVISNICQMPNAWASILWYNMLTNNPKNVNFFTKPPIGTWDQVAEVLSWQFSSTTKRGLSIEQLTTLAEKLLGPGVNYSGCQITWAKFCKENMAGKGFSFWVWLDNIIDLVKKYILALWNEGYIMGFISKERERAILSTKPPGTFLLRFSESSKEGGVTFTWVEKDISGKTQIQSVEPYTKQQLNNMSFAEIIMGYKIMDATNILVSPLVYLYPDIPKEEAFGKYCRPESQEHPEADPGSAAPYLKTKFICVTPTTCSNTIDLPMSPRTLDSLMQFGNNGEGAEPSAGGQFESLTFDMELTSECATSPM

Row | SMILES | EC50 [1] | CC10 (HeLa) | EC50 [2] | CC50 [3] | EC50 [4] | EC50 [5] | EC50 [6] | CC10 (AD293) | inhibition [7]
1 | C=C1CC[C@@H]2[C@](C)(CO[Si](C)(C)C(C)(C)C)[C@H](O)CC[C@@]2(C)[C@@H]1C/C=C1/C(=O)OC[C@H]1OC(C)=O | 6.92 µM | > 10 µM | 1.18 µM | 7.33 µM | 8.11 µM | 4.33 µM | 2.21 µM | – | –
2 | C=C1CC[C@H]2[C@@](C)(CCC(=O)[C@@]2(C)CO[Si](C)(C)C(C)(C)C)[C@@H]1C/C=C1/C(=O)OC[C@@H]1OC(C)=O | 7.98 µM | > 10 µM | 4.75 µM | 8.23 µM | > 10 µM | 9.33 µM | 4.78 µM | – | –
3 | C=C1CC[C@H]2[C@@](C)(CCC(=O)[C@@]2(C)CO)[C@@H]1C/C=C1/C(=O)OC[C@@H]1O[Si](C)(C)C(C)(C)C | > 10 µM | > 10 µM | > 10 µM | – | > 10 µM | > 10 µM | > 10 µM | > 10 µM | –
4 | C=C1CC[C@H]2[C@@](C)(CCC(=O)[C@@]2(C)CO)[C@@H]1C/C=C1/C(=O)OC[C@H]1OC(C)=O | > 10 µM | > 10 µM | 7.93 µM | – | > 10 µM | > 10 µM | 6.1 µM | > 10 µM | –
5 | CC(C)(C)[Si](C)(C)OC[C@]1(C)C(=O)CC[C@@]2(C)[C@H](C/C=C3/C(=O)OC[C@H]3O)[C@]3(CC[C@@H]21)CO3 | > 10 µM | > 10 µM | > 10 µM | 8.31 µM | > 10 µM | > 10 µM | > 10 µM | – | –
6 | C[C@@]12CCC(=O)[C@@](C)(CO)[C@H]1CC[C@]1(CO1)[C@H]2C/C=C1/C(=O)OC[C@H]1O | > 10 µM | > 10 µM | > 10 µM | – | > 10 µM | > 10 µM | > 10 µM | > 10 µM | –
7 | C=C1CC[C@@H]2[C@](C)(CO)[C@H](O)CC[C@@]2(C)[C@@H]1C/C=C1/C(=O)OC[C@@H]1O[Si](C)(C)C(C)(C)C | > 10 µM | > 10 µM | > 10 µM | – | > 10 µM | > 10 µM | > 10 µM | > 10 µM | –
8 | CC(=O)OC[C@]1(C)C(=O)CC[C@@]2(C)[C@H](C/C=C3/C(=O)OC[C@H]3O[Si](C)(C)C(C)(C)C)[C@]3(CC[C@@H]21)CO3 | > 10 µM | > 10 µM | 5.38 µM | – | > 10 µM | 8.34 µM | > 10 µM | > 10 µM | Active
9 | C=C1CC[C@H]2[C@@](C)(CCC(=O)[C@@]2(C)CO)[C@@H]1C/C=C1/C(=O)OC[C@@H]1OC(C)=O | > 10 µM | > 10 µM | > 10 µM | – | > 10 µM | > 10 µM | > 10 µM | > 10 µM | –
10 | C=C1CC[C@@H]2[C@](C)(CO[Si](C)(C)C(C)(C)C)[C@H](O)CC[C@@]2(C)[C@@H]1C/C=C1/C(=O)OC[C@@H]1OC(C)=O | 7.28 µM | > 10 µM | 8.15 µM | 6.83 µM | 9.96 µM | 9.43 µM | 3.22 µM | – | –
11 | C=C1CC[C@H]2[C@@](C)(CCC(=O)[C@@]2(C)CO[Si](C)(C)C(C)(C)C)[C@@H]1C/C=C1/C(=O)OC[C@H]1O | 7.75 µM | > 10 µM | 3.45 µM | 2.35 µM | 8.81 µM | 8.95 µM | 6.45 µM | – | –
12 | C=C1CC[C@H]2[C@@](C)(CCC(=O)[C@@]2(C)COC(C)=O)[C@@H]1C/C=C1/C(=O)OC[C@H]1O[Si](C)(C)C(C)(C)C | > 10 µM | > 10 µM | > 10 µM | – | > 10 µM | > 10 µM | > 10 µM | > 10 µM | –
13 | CC(=O)OC[C@]1(C)C(=O)CC[C@@]2(C)[C@H](C/C=C3/C(=O)OC[C@@H]3O[Si](C)(C)C(C)(C)C)[C@@]3(CC[C@@H]21)CO3 | > 10 µM | > 10 µM | 2.23 µM | – | 7.05 µM | > 10 µM | 2.56 µM | > 10 µM | –
14 | CC(=O)O[C@@H]1COC(=O)/C1=C/C[C@@H]1[C@@]2(CC[C@@H]3[C@](C)(CO)[C@H](O)CC[C@]31C)CO2 | 8.51 µM | > 10 µM | 2.6 µM | – | 7.54 µM | > 10 µM | 3.04 µM | > 10 µM | –
15 | C=C1CC[C@@H]2[C@](C)(COC(C)=O)[C@H](OC(C)=O)CC[C@@]2(C)[C@@H]1C/C=C1/C(=O)OC[C@H]1O[Si](C)(C)C(C)(C)C | > 10 µM | > 10 µM | 8.18 µM | – | > 10 µM | > 10 µM | > 10 µM | > 10 µM | –
16 | CC(C)(C)[Si](C)(C)OC[C@]1(C)C(=O)CC[C@@]2(C)[C@H](C/C=C3/C(=O)OC[C@H]3O[Si](C)(C)C(C)(C)C)[C@]3(CC[C@@H]21)CO3 | > 10 µM | > 10 µM | 4.4 µM | – | > 10 µM | > 10 µM | > 10 µM | > 10 µM | –
17 | C=C1CC[C@@H]2[C@](C)(COC(C)=O)[C@H](OC(C)=O)CC[C@@]2(C)[C@@H]1C/C=C1/C(=O)OC[C@@H]1O[Si](C)(C)C(C)(C)C | > 10 µM | > 10 µM | > 10 µM | – | > 10 µM | > 10 µM | > 10 µM | > 10 µM | –
18 | C=C1CC[C@H]2[C@@](C)(CCC(=O)[C@@]2(C)CO[Si](C)(C)C(C)(C)C)[C@@H]1C/C=C1/C(=O)OC[C@@H]1O | > 10 µM | > 10 µM | 4.72 µM | – | > 10 µM | > 10 µM | 4.34 µM | > 10 µM | –
19 | CC(=O)OC[C@]1(C)C(=O)CC[C@@]2(C)[C@H](C/C=C3/C(=O)OC[C@H]3O[Si](C)(C)C(C)(C)C)[C@@]3(CC[C@@H]21)CO3 | > 10 µM | > 10 µM | 5.81 µM | – | > 10 µM | > 10 µM | 7.98 µM | > 10 µM | –
20 | C=C1CC[C@@H]2[C@](C)(CO)[C@H](O)CC[C@@]2(C)[C@@H]1C/C=C1/C(=O)OC[C@H]1O [ANDROGRAPHOLIDE] | > 10 µM | > 10 µM | > 10 µM | – | > 10 µM | > 10 µM | > 10 µM | > 10 µM | –
21 | CC(=O)O[C@@H]1COC(=O)/C1=C/C[C@@H]1[C@]2(CC[C@@H]3[C@](C)(CO)[C@H](O)CC[C@]31C)CO2 | 9.49 µM | > 10 µM | 5.11 µM | 10.9 µM | 9.67 µM | 9.45 µM | 3.11 µM | – | –
22 | C=C1CC[C@H]2[C@@](C)(CCC(=O)[C@@]2(C)COC(C)=O)[C@@H]1C/C=C1/C(=O)OC[C@@H]1O[Si](C)(C)C(C)(C)C | > 10 µM | > 10 µM | > 10 µM | – | > 10 µM | > 10 µM | > 10 µM | > 10 µM | –
23 | CC(=O)OC[C@]1(C)C(=O)CC[C@@]2(C)[C@H](C/C=C3/C(=O)OC[C@@H]3O[Si](C)(C)C(C)(C)C)[C@]3(CC[C@@H]21)CO3 | > 10 µM | > 10 µM | 2.55 µM | – | 9.91 µM | > 10 µM | 2.65 µM | > 10 µM | –
24 | C=C1CC[C@H]2[C@@](C)(CCC(=O)[C@@]2(C)CO)[C@@H]1C/C=C1/C(=O)OC[C@H]1O[Si](C)(C)C(C)(C)C | > 10 µM | > 10 µM | > 10 µM | – | > 10 µM | > 10 µM | > 10 µM | > 10 µM | –
25 | CC(C)(C)[Si](C)(C)O[C@@H]1COC(=O)/C1=C/C[C@@H]1[C@]2(CC[C@@H]3[C@](C)(CO)[C@H](O)CC[C@]31C)CO2 | > 10 µM | > 10 µM | 3.45 µM | – | > 10 µM | > 10 µM | 3.05 µM | > 10 µM | –
26 | C=C1CC[C@H]2[C@@](C)(CCC(=O)[C@@]2(C)CO[Si](C)(C)C(C)(C)C)[C@@H]1C/C=C1/C(=O)OC[C@H]1OC(C)=O | 7.52 µM | > 10 µM | 1.97 µM | 7.35 µM | 4.57 µM | 4.43 µM | 0.99 µM | – | –
